Laboratory results published in ChEMBL document CHEMBL3352345, “Design, synthesis and biological evaluation of novel thieno[3,2-d]pyrimidine derivatives containing diaryl urea moiety as potent antitumor agents” (Eur J Med Chem, 2014).

Columns and labels:
Assay type in all cases: functional, cell-based
MDA-MB-231 = test: Cytotoxicity against human MDA-MB-231 cells after 72 hrs by MTT assay; conditions: MDA-MB-231, 72 h
Procedure, shortened: (§1)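 Cells suspended in MEM medium, plated and incubated 24 h at 37 °C in 5% CO₂, then exposed to compounds at indicated final concentrations for 72 h. IC₅₀ from averages of three determinations, relative to DMSO vehicle control.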

[1] = Cytotoxicity against human H460 cells after 72 hrs by MTT assay; conditions: NCI-H460, 72 h; procedure, shortened: as §1
[2] = Cytotoxicity against human MKN45 cells after 72 hrs by MTT assay; conditions: MKN-45, 72 h; procedure, shortened: as §1
HT-29 = test: Cytotoxicity against human HT-29 cells after 72 hrs by MTT assay; conditions: HT-29, 72 h; procedure, shortened: as §1

CCN(CC)CCCNc1nc(-c2ccc(NC(=O)Nc3ccc(F)cc3)cc2)nc2c(Cl)c(Cl)sc12
IC50 (MDA-MB-231): 1630 nM
IC50 [1]: 450 nM
IC50 [2]: 1700 nM
IC50 (HT-29): 350 nM

CN(C)CCCNc1nc(-c2ccc(NC(=O)Nc3ccc(Cl)cc3)cc2)nc2c(Cl)c(Cl)sc12
IC50 (MDA-MB-231): 1160 nM
IC50 [1]: 230 nM
IC50 [2]: 1530 nM
IC50 (HT-29): 330 nM

CCN(CC)CCNc1nc(-c2ccc(NC(=O)Nc3ccc(Cl)cc3)cc2)nc2c(Cl)c(Cl)sc12
IC50 (MDA-MB-231): 750 nM
IC50 [1]: 320 nM
IC50 [2]: 890 nM
IC50 (HT-29): 430 nM

CCN(CC)CCNc1nc(-c2ccc(NC(=O)Nc3ccc(C)cc3)cc2)nc2c(Cl)c(Cl)sc12
IC50 (MDA-MB-231): 2010 nM
IC50 [1]: 840 nM
IC50 [2]: 1450 nM
IC50 (HT-29): 950 nM

CN(C)CCNc1nc(-c2ccc(NC(=O)Nc3ccc(F)cc3)cc2)nc2ccsc12
IC50 (MDA-MB-231): 540 nM
IC50 [1]: 390 nM
IC50 [2]: 330 nM
IC50 (HT-29): 350 nM

CN(C)CCNc1nc(-c2ccc(NC(=O)Nc3ccccc3)cc2)nc2ccsc12
IC50 (MDA-MB-231): 1310 nM
IC50 [1]: 640 nM
IC50 [2]: 1120 nM
IC50 (HT-29): 620 nM

CCN(CC)CCCNc1nc(-c2ccc(NC(=O)Nc3ccccc3F)cc2)nc2ccsc12
IC50 (MDA-MB-231): 860 nM
IC50 [1]: 370 nM
IC50 [2]: 580 nM
IC50 (HT-29): 550 nM

Cc1ccc(NC(=O)Nc2ccc(-c3nc(NCCN(C)C)c4sccc4n3)cc2)cc1
IC50 (MDA-MB-231): 2180 nM
IC50 [1]: 1880 nM
IC50 [2]: 2380 nM
IC50 (HT-29): 2150 nM

CN(C)CCNc1nc(-c2ccc(NC(=O)Nc3ccc(Cl)cc3)cc2)nc2c(Cl)c(Cl)sc12
IC50 (MDA-MB-231): 870 nM
IC50 [1]: 300 nM
IC50 [2]: 910 nM
IC50 (HT-29): 460 nM

CCN(CC)CCCNc1nc(-c2ccc(NC(=O)Nc3ccccc3)cc2)nc2ccsc12
IC50 (MDA-MB-231): 1230 nM
IC50 [1]: 680 nM
IC50 [2]: 980 nM
IC50 (HT-29): 730 nM

CCN(CC)CCCNc1nc(-c2ccc(NC(=O)Nc3ccc(Cl)cc3Cl)cc2)nc2c(Cl)c(Cl)sc12
IC50 (MDA-MB-231): 3940 nM
IC50 [1]: 1170 nM
IC50 [2]: 5720 nM
IC50 (HT-29): 1230 nM

CN(C)CCCNc1nc(-c2ccc(NC(=O)Nc3ccc(F)cc3)cc2)nc2c(Cl)c(Cl)sc12
IC50 (MDA-MB-231): 980 nM
IC50 [1]: 650 nM
IC50 [2]: 1120 nM
IC50 (HT-29): 430 nM

CCN(CC)CCCNc1nc(-c2ccc(NC(=O)Nc3ccc(F)cc3)cc2)nc2ccsc12
IC50 (MDA-MB-231): 530 nM
IC50 [1]: 290 nM
IC50 [2]: 470 nM
IC50 (HT-29): 340 nM

CCN(CC)CCNc1nc(-c2ccc(NC(=O)Nc3ccccc3Cl)cc2)nc2c(Cl)c(Cl)sc12
IC50 (MDA-MB-231): 1410 nM
IC50 [1]: 460 nM
IC50 [2]: 1130 nM
IC50 (HT-29): 550 nM

CCN(CC)CCNc1nc(-c2ccc(NC(=O)Nc3ccc(Cl)cc3)cc2)nc2ccsc12
IC50 (MDA-MB-231): 550 nM
IC50 [1]: 190 nM
IC50 [2]: 370 nM
IC50 (HT-29): 150 nM

CN(C)CCNc1nc(-c2ccc(NC(=O)Nc3ccc(Cl)cc3Cl)cc2)nc2ccsc12
IC50 (MDA-MB-231): 2450 nM
IC50 [1]: 1650 nM
IC50 [2]: 2360 nM
IC50 (HT-29): 1320 nM

CCN(CC)CCNc1nc(-c2ccc(NC(=O)Nc3ccc(Cl)cc3Cl)cc2)nc2c(Cl)c(Cl)sc12
IC50 (MDA-MB-231): 1920 nM
IC50 [1]: 1300 nM
IC50 [2]: 1770 nM
IC50 (HT-29): 1140 nM

CN(C)CCCNc1nc(-c2ccc(NC(=O)Nc3ccccc3Cl)cc2)nc2c(Cl)c(Cl)sc12
IC50 (MDA-MB-231): 1560 nM
IC50 [1]: 490 nM
IC50 [2]: 1330 nM
IC50 (HT-29): 820 nM

CN(C)CCNc1nc(-c2ccc(NC(=O)Nc3ccc(F)cc3)cc2)nc2c(Cl)c(Cl)sc12
IC50 (MDA-MB-231): 1240 nM
IC50 [1]: 590 nM
IC50 [2]: 1350 nM
IC50 (HT-29): 890 nM

CS(=O)(=O)N1CCN(Cc2cc3nc(-c4cccc5[nH]ncc45)nc(N4CCOCC4)c3s2)CC1 [PICTILISIB]
IC50 [2]: 600 nM

CN(C)CCCNc1nc(-c2ccc(NC(=O)Nc3ccccc3F)cc2)nc2ccsc12
IC50 (MDA-MB-231): 660 nM
IC50 [1]: 530 nM
IC50 [2]: 730 nM
IC50 (HT-29): 470 nM

CCN(CC)CCCNc1nc(-c2ccc(NC(=O)Nc3ccccc3)cc2)nc2c(Cl)c(Cl)sc12
IC50 (MDA-MB-231): 1780 nM
IC50 [1]: 850 nM
IC50 [2]: 1640 nM
IC50 (HT-29): 820 nM

CN(C)CCCNc1nc(-c2ccc(NC(=O)Nc3ccc(Cl)cc3Cl)cc2)nc2c(Cl)c(Cl)sc12
IC50 (MDA-MB-231): 3490 nM
IC50 [1]: 980 nM
IC50 [2]: 2560 nM
IC50 (HT-29): 1320 nM

CCN(CC)CCCNc1nc(-c2ccc(NC(=O)Nc3ccc(C)cc3)cc2)nc2ccsc12
IC50 (MDA-MB-231): 1980 nM
IC50 [1]: 1240 nM
IC50 [2]: 1760 nM
IC50 (HT-29): 1620 nM

CCN(CC)CCCNc1nc(-c2ccc(NC(=O)Nc3ccccc3Cl)cc2)nc2ccsc12
IC50 (MDA-MB-231): 500 nM
IC50 [1]: 200 nM
IC50 [2]: 390 nM
IC50 (HT-29): 340 nM

CCN(CC)CCNc1nc(-c2ccc(NC(=O)Nc3ccc(Cl)cc3Cl)cc2)nc2ccsc12
IC50 (MDA-MB-231): 2480 nM
IC50 [1]: 1890 nM
IC50 [2]: 1520 nM
IC50 (HT-29): 1940 nM

CN(C)CCCNc1nc(-c2ccc(NC(=O)Nc3ccc(Cl)cc3Cl)cc2)nc2ccsc12
IC50 (MDA-MB-231): 1860 nM
IC50 [1]: 1020 nM
IC50 [2]: 2270 nM
IC50 (HT-29): 1860 nM

CN(C)CCCNc1nc(-c2ccc(NC(=O)Nc3ccccc3Cl)cc2)nc2ccsc12
IC50 (MDA-MB-231): 590 nM
IC50 [1]: 430 nM
IC50 [2]: 690 nM
IC50 (HT-29): 390 nM

CCN(CC)CCCNc1nc(-c2ccc(NC(=O)Nc3ccccc3Cl)cc2)nc2c(Cl)c(Cl)sc12
IC50 (MDA-MB-231): 970 nM
IC50 [1]: 330 nM
IC50 [2]: 1450 nM
IC50 (HT-29): 410 nM

CCN(CC)CCCNc1nc(-c2ccc(NC(=O)Nc3ccc(C)cc3)cc2)nc2c(Cl)c(Cl)sc12
IC50 (MDA-MB-231): 3040 nM
IC50 [1]: 1240 nM
IC50 [2]: 3320 nM
IC50 (HT-29): 890 nM

CN(C)CCNc1nc(-c2ccc(NC(=O)Nc3ccccc3F)cc2)nc2ccsc12
IC50 (MDA-MB-231): 600 nM
IC50 [1]: 410 nM
IC50 [2]: 530 nM
IC50 (HT-29): 510 nM

CCN(CC)CCNc1nc(-c2ccc(NC(=O)Nc3ccccc3Cl)cc2)nc2ccsc12
IC50 (MDA-MB-231): 680 nM
IC50 [1]: 320 nM
IC50 [2]: 750 nM
IC50 (HT-29): 620 nM

CCN(CC)CCCNc1nc(-c2ccc(NC(=O)Nc3ccc(Cl)cc3)cc2)nc2c(Cl)c(Cl)sc12
IC50 (MDA-MB-231): 660 nM
IC50 [1]: 270 nM
IC50 [2]: 720 nM
IC50 (HT-29): 250 nM

Cc1ccc(NC(=O)Nc2ccc(-c3nc(NCCCN(C)C)c4sc(Cl)c(Cl)c4n3)cc2)cc1
IC50 (MDA-MB-231): 4980 nM
IC50 [1]: 1110 nM
IC50 [2]: 3700 nM
IC50 (HT-29): 1320 nM

CN(C)CCNc1nc(-c2ccc(NC(=O)Nc3ccc(Cl)cc3Cl)cc2)nc2c(Cl)c(Cl)sc12
IC50 (MDA-MB-231): 3500 nM
IC50 [1]: 1520 nM
IC50 [2]: 3460 nM
IC50 (HT-29): 1280 nM

CN(C)CCNc1nc(-c2ccc(NC(=O)Nc3ccccc3Cl)cc2)nc2c(Cl)c(Cl)sc12
IC50 (MDA-MB-231): 1350 nM
IC50 [1]: 440 nM
IC50 [2]: 1170 nM
IC50 (HT-29): 570 nM

CN(C)CCNc1nc(-c2ccc(NC(=O)Nc3ccc(Cl)cc3)cc2)nc2ccsc12
IC50 (MDA-MB-231): 310 nM
IC50 [1]: 130 nM
IC50 [2]: 250 nM
IC50 (HT-29): 95 nM

CCN(CC)CCNc1nc(-c2ccc(NC(=O)Nc3ccc(F)cc3)cc2)nc2c(Cl)c(Cl)sc12
IC50 (MDA-MB-231): 1130 nM
IC50 [1]: 500 nM
IC50 [2]: 1370 nM
IC50 (HT-29): 650 nM

CCN(CC)CCNc1nc(-c2ccc(NC(=O)Nc3ccccc3F)cc2)nc2ccsc12
IC50 (MDA-MB-231): 580 nM
IC50 [1]: 430 nM
IC50 [2]: 1040 nM
IC50 (HT-29): 610 nM

CN(C)CCNc1nc(-c2ccc(NC(=O)Nc3ccccc3Cl)cc2)nc2ccsc12
IC50 (MDA-MB-231): 550 nM
IC50 [1]: 230 nM
IC50 [2]: 850 nM
IC50 (HT-29): 310 nM
